According to publication PMC10809365 (ACS Omega, 2024):
Entries after “also recorded” stand apart in the source; their conditions may differ.

Columns and labels:
AbDapE [1] = target: T1, AbDapE (Acinetobacter baumannii, UniProt A3M8H2); experiment: DapE ninhydrin enzyme inhibition assay, AbDapE; type: biochemical; conditions: for Mode of inhibition of AbDapE: kinetic assays, modified ninhydrin assay; for Inhibition of AbDapE (in words): tested at 100 μM
Summary of the method: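 Purified His-tag-cleaved AbDapE at 8 nM final in 50 mM HEPES pH 7.5, 30 °C. Test compound (DMSO, 5% final) is preincubated with enzyme for 10 min before 2 mM N6-methyl-L,L-SDAP. After 10 min, heat to 100 °C for 1 min, chill, add 2% ninhydrin, 80 °C for 15 min, then read A570.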

AbDapE-SeMet = AbDapE-SeMet (Acinetobacter baumannii, UniProt A3M8H2); experiment: Thermal shift assay, AbDapE-SeMet; type: binding; conditions: 6 μM AbDapE-SeMet + 10× dye
AbDapE-SeMet, sequence (A3M8H2 whole entry): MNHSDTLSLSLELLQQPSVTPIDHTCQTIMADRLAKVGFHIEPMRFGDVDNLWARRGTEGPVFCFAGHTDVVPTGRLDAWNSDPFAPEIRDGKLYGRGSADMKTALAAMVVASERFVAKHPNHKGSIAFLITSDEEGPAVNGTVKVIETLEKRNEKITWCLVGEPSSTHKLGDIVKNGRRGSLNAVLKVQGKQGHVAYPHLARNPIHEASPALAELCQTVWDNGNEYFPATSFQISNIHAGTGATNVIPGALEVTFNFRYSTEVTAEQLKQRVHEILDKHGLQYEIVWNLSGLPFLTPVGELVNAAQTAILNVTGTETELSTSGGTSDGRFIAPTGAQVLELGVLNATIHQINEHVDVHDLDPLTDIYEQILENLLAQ
Summary of the method: (§1)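 SYPRO Orange thermal melt at 10× dye in 50 mM HEPES pH 7.5, 10 µL triplicates. Protein is 16 µM for native AbDapE and 6 µM for SeMet AbDapE, with DMSO kept below 5%. Tm comes from the negative first derivative of the melting curves, further differentiated to the third derivative. Ki is calculated from Tm plotted against log[test compound] using a derived van't Hoff equation.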

HiDapE [2] = target: T2, HiDapE (Haemophilus influenzae, UniProt P44514); experiment: Thermal shift assay, HiDapE; type: binding; conditions: for Effect on stability (Tm) of HiDapE, in words: thermal shift assays
T2 sequence (P44514 1-377): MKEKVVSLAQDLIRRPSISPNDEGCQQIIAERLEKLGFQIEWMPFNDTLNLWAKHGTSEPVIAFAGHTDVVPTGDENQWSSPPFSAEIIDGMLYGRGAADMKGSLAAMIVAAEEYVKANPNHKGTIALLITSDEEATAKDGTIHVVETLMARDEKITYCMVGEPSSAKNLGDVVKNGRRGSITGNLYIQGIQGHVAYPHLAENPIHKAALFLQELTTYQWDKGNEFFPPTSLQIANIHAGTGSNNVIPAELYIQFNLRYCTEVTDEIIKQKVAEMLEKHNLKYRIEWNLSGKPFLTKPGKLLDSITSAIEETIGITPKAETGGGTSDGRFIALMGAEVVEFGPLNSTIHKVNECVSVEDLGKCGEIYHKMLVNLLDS

AbDapE [3] = target: T1, AbDapE; experiment: Thermal shift assay, AbDapE native; type: binding; conditions: for Tm1 AbDapE / Tm2 AbDapE: 16 μM AbDapE + 10× dye
Summary of the method: as §1

HiDapE [4] = target: T2, HiDapE; conditions: read-out: HiDapE IC50 (sulfate); previously published enzyme inhibition; cited from earlier work
DapE = DapE from E. faecium and E. coli studied; cited from earlier work
[5] = 0.005 μM captopril, 200 nM HiDapE + 10× dye
[6] = 0.05 μM captopril, 200 nM HiDapE + 10× dye
[7] = 0.1 μM captopril, 200 nM HiDapE + 10× dye
[8] = 0.5 μM captopril, 200 nM HiDapE + 10× dye
[9] = 0.8 μM captopril, 200 nM HiDapE + 10× dye
[10] = 1 μM captopril, 200 nM HiDapE + 10× dye
[11] = 3 μM captopril, 200 nM HiDapE + 10× dye
[12] = 5 μM captopril, 200 nM HiDapE + 10× dye
[13] = 10 μM captopril, 200 nM HiDapE + 10× dye
[14] = 0.001 mM Li2SO4, 200 nM HiDapE + 10× dye
[15] = 0.005 mM Li2SO4, 200 nM HiDapE + 10× dye
[16] = 0.1 mM Li2SO4, 200 nM HiDapE + 10× dye
[17] = 0.5 mM Li2SO4, 200 nM HiDapE + 10× dye
[18] = 1 mM Li2SO4, 200 nM HiDapE + 10× dye
[19] = 5 mM Li2SO4, 200 nM HiDapE + 10× dye
[20] = 10 mM Li2SO4, 200 nM HiDapE + 10× dye
[21] = 30 mM Li2SO4, 200 nM HiDapE + 10× dye
[22] = 50 mM Li2SO4, 200 nM HiDapE + 10× dye
[23] = 60 mM Li2SO4, 200 nM HiDapE + 10× dye
[24] = 70 mM Li2SO4, 200 nM HiDapE + 10× dye

T1 sequence (A3M8H2 whole entry): as the sequence (A3M8H2 whole entry) above

## C[C@H](CS)C(=O)N1CCC[C@H]1C(=O)O [Captopril]
AbDapE [1]; AbDapE IC50, ninhydrin assay, 8 nM enzyme, 2 mM N^6-methyl-L,L-SDAP
  IC50: 0.0012 mM
AbDapE [1]
  Mode of inhibition of AbDapE: competitive inhibitors
AbDapE-SeMet; 0.005 μM captopril
  Tm AbDapE-SeMet: 65.3 ± 0.2 °C
AbDapE-SeMet; 0.05 μM captopril
  Tm AbDapE-SeMet: 65.5 ± 0.1 °C
AbDapE-SeMet; 0.1 μM captopril
  Tm AbDapE-SeMet: 65.3 ± 0.2 °C
AbDapE-SeMet; 0.5 μM captopril
  Tm AbDapE-SeMet: 65.1 ± 0.1 °C
AbDapE-SeMet; 0.8 μM captopril
  Tm AbDapE-SeMet: 66.1 ± 0.1 °C
AbDapE-SeMet; 1 μM captopril
  Tm AbDapE-SeMet: 65.7 ± 0.1 °C
AbDapE-SeMet; 3 μM captopril
  Tm AbDapE-SeMet: 66.4 ± 0.3 °C
AbDapE-SeMet; 5 μM captopril
  Tm AbDapE-SeMet: 67.2 ± 0.2 °C
AbDapE-SeMet; 10 μM captopril
  Tm AbDapE-SeMet: 68.5 ± 0.1 °C
HiDapE [2]; [5]
  Tm1 HiDapE: 51.5 ± 0.1 °C
  Tm2 HiDapE: 78.2 ± 0.1 °C
HiDapE [2]; [6]
  Tm1 HiDapE: 50.2 ± 0.6 °C
  Tm2 HiDapE: 78.6 ± 0.1 °C
HiDapE [2]; [7]
  Tm1 HiDapE: 50.0 ± 0.8 °C
  Tm2 HiDapE: 78.1 ± 0.1 °C
HiDapE [2]; [8]
  Tm1 HiDapE: 50.5 ± 0.1 °C
  Tm2 HiDapE: 78.3 ± 0.1 °C
HiDapE [2]; [9]
  Tm1 HiDapE: 50.3 ± 0.5 °C
  Tm2 HiDapE: 77.9 ± 0.1 °C
HiDapE [2]; [10]
  Tm1 HiDapE: 51.2 ± 0.2 °C
  Tm2 HiDapE: 77.8 ± 0.1 °C
HiDapE [2]; [11]
  Tm1 HiDapE: 52.2 ± 0.1 °C
  Tm2 HiDapE: 78.0 ± 0.1 °C
HiDapE [2]; [12]
  Tm1 HiDapE: 53.2 ± 0.2 °C
  Tm2 HiDapE: 77.8 ± 0.1 °C
HiDapE [2]; [13]
  Tm1 HiDapE: 52.9 ± 0.6 °C
  Tm2 HiDapE: 77.9 ± 0.1 °C
HiDapE [2]
  Effect on stability (Tm) of HiDapE, in words: stabilize HiDapE
AbDapE [3]; 0.005 μM captopril
  Tm1 AbDapE: 41.9 ± 0.1 °C
  Tm2 AbDapE: 62.9 ± 0.1 °C
AbDapE [3]; 0.05 μM captopril
  Tm1 AbDapE: 41.9 ± 0.2 °C
  Tm2 AbDapE: 63.3 ± 0.7 °C
AbDapE [3]; 0.1 μM captopril
  Tm1 AbDapE: 41.9 ± 0.1 °C
  Tm2 AbDapE: 62.6 ± 0.3 °C
AbDapE [3]; 0.5 μM captopril
  Tm1 AbDapE: 41.9 ± 0.2 °C
  Tm2 AbDapE: 63.1 ± 0.4 °C
AbDapE [3]; 0.8 μM captopril
  Tm1 AbDapE: 41.9 ± 0.1 °C
  Tm2 AbDapE: 62.3 ± 0.1 °C
AbDapE [3]; 1 μM captopril
  Tm1 AbDapE: 41.7 ± 0.1 °C
  Tm2 AbDapE: 63.4 ± 1.0 °C
AbDapE [3]; 3 μM captopril
  Tm1 AbDapE: 41.7 ± 0.2 °C
  Tm2 AbDapE: 65.1 ± 0.3 °C
AbDapE [3]; 5 μM captopril
  Tm1 AbDapE: 41.4 ± 0.1 °C
  Tm2 AbDapE: 64.1 ± 0.2 °C
AbDapE [3]; 10 μM captopril
  Tm1 AbDapE: 41.1 ± 0.1 °C
  Tm2 AbDapE: 66.6 ± 0.2 °C
AbDapE [3]; 15 μM captopril
  Tm1 AbDapE: 42.0 ± 0.1 °C
  Tm2 AbDapE: 65.5 ± 0.4 °C
AbDapE [3]; thermal shift assays
  Effect on stability of AbDapE, in words: increases the stability

## CC(=O)N1CCc2cc(Cl)c(S(=O)(=O)NCCC(C)C)cc21 [1-acetyl-5-chloro-N-isopentylindoline-6-sulfonamide]
AbDapE [1]
  Inhibition of AbDapE (in words): did not inhibit AbDapE significantly
AbDapE [1]; listed as indoline sulfonamide
  Inhibition of AbDapE (in words): not significantly inhibited; also recorded: did not measurably inhibit

## O=S(=O)([O-])[O-].[Li+].[Li+] [Lithium sulfate]
AbDapE [1]
  Mode of inhibition of AbDapE: competitive inhibitors
HiDapE [4]
  IC50: 13.8 mM
AbDapE-SeMet; 0.001 mM Li2SO4
  Tm AbDapE-SeMet: 64.2 ± 0.7 °C
AbDapE-SeMet; 0.005 mM Li2SO4
  Tm AbDapE-SeMet: 64.1 ± 0.3 °C
AbDapE-SeMet; 0.1 mM Li2SO4
  Tm AbDapE-SeMet: 64.0 ± 0.2 °C
AbDapE-SeMet; 0.5 mM Li2SO4
  Tm AbDapE-SeMet: 64.9 ± 0.1 °C
AbDapE-SeMet; 1 mM Li2SO4
  Tm AbDapE-SeMet: 64.7 ± 0.5 °C
AbDapE-SeMet; 5 mM Li2SO4
  Tm AbDapE-SeMet: 65.2 ± 0.1 °C
AbDapE-SeMet; 10 mM Li2SO4
  Tm AbDapE-SeMet: 65.0 ± 0.3 °C
AbDapE-SeMet; 50 mM Li2SO4
  Tm AbDapE-SeMet: 63.1 ± 0.1 °C
AbDapE-SeMet; 70 mM Li2SO4
  Tm AbDapE-SeMet: 61.8 ± 0.1 °C
HiDapE [2]; [14]
  Tm1 HiDapE: 51.7 ± 0.3 °C
  Tm2 HiDapE: 75.6 ± 0.3 °C
HiDapE [2]; [15]
  Tm1 HiDapE: 51.4 ± 0.2 °C
  Tm2 HiDapE: 76.2 ± 0.5 °C
HiDapE [2]; [16]
  Tm1 HiDapE: 52.7 ± 0.4 °C
  Tm2 HiDapE: 76.1 ± 0.6 °C
HiDapE [2]; [17]
  Tm1 HiDapE: 51.2 ± 0.7 °C
  Tm2 HiDapE: 78.3 ± 0.1 °C
HiDapE [2]; [18]
  Tm1 HiDapE: 50.7 ± 0.2 °C
  Tm2 HiDapE: 77.8 ± 0.1 °C
HiDapE [2]; [19]
  Tm1 HiDapE: 51.2 ± 0.6 °C
  Tm2 HiDapE: 77.7 ± 0.1 °C
HiDapE [2]; [20]
  Tm1 HiDapE: 51.2 ± 0.6 °C
  Tm2 HiDapE: 77.4 ± 0.1 °C
HiDapE [2]; [21]
  Tm1 HiDapE: 52.6 ± 0.5 °C
  Tm2 HiDapE: 74.6 ± 0.3 °C
HiDapE [2]; [22]
  Tm1 HiDapE: 53.3 ± 0.5 °C
  Tm2 HiDapE: 75.9 ± 0.1 °C
HiDapE [2]; [23]
  Tm1 HiDapE: 53.3 ± 0.3 °C
  Tm2 HiDapE: 73.8 ± 0.1 °C
HiDapE [2]; [24]
  Tm1 HiDapE: 54.4 ± 0.5 °C
  Tm2 HiDapE: 76.6 ± 0.1 °C
HiDapE [2]; read-out: Ki (HiDapE, thermal shift), Tm vs log [concentration], derived Van't Hoff equation, 200 nM HiDapE + 10× dye
  Ki: 18.4 mM
HiDapE [2]
  Effect on stability (Tm) of HiDapE, in words: stabilize HiDapE
AbDapE [3]; 0.001 mM Li2SO4
  Tm1 AbDapE: 41.4 ± 0.1 °C
  Tm2 AbDapE: 63.1 ± 0.1 °C
AbDapE [3]; 0.005 mM Li2SO4
  Tm1 AbDapE: 41.8 ± 0.2 °C
  Tm2 AbDapE: 62.8 ± 0.2 °C
AbDapE [3]; 0.1 mM Li2SO4
  Tm1 AbDapE: 41.6 ± 0.1 °C
  Tm2 AbDapE: 62.2 ± 0.1 °C
AbDapE [3]; 0.5 mM Li2SO4
  Tm1 AbDapE: 41.7 ± 0.1 °C
  Tm2 AbDapE: 63.1 ± 0.1 °C
AbDapE [3]; 1 mM Li2SO4
  Tm1 AbDapE: 41.3 ± 0.1 °C
  Tm2 AbDapE: 63.0 ± 0.1 °C
AbDapE [3]; 5 mM Li2SO4
  Tm1 AbDapE: 41.6 ± 0.1 °C
  Tm2 AbDapE: 61.5 ± 0.2 °C
AbDapE [3]; 10 mM Li2SO4
  Tm1 AbDapE: 41.5 ± 0.1 °C
  Tm2 AbDapE: 60.4 ± 0.1 °C
AbDapE [3]; 30 mM Li2SO4
  Tm1 AbDapE: 42.2 ± 0.2 °C
  Tm2 AbDapE: 59.1 ± 0.2 °C
AbDapE [3]; 50 mM Li2SO4
  Tm1 AbDapE: 42.1 ± 0.1 °C
  Tm2 AbDapE: 58.3 ± 0.1 °C
AbDapE [3]; 60 mM Li2SO4
  Tm1 AbDapE: 42.4 ± 0.2 °C
  Tm2 AbDapE: 57.5 ± 0.1 °C
AbDapE [3]; 70 mM Li2SO4
  Tm1 AbDapE: 42.4 ± 0.3 °C
  Tm2 AbDapE: 56.7 ± 0.2 °C

## Cc1ccccc1C(OCCN(C)C)c1ccccc1 (stereo not shown) [orphenadrine]
DapE
  Effect on Tm values of DapE, in words: lowering of the Tm values

## CCN(CC)C(=S)SSC(=S)N(CC)CC [disulfiram]
DapE
  Effect on Tm values of DapE, in words: lowering of the Tm values
